Results on eleven molecules are retold here after ChEMBL document CHEMBL1131252, “Rational design and combinatorial evaluation of enzyme inhibitor scaffolds: identification of novel inhibitors of matrix metalloproteinases” (J Med Chem, 1998).

Assay [1] has as its target T1, Matrix metalloproteinase-9 (Homo sapiens, UniProt P14780). Description: Inhibition of Matrix Metalloprotease-9. Put shortly:
(§1)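 Gelatinase-B, a recombinant C-terminally truncated form expressed in Pichia pastoris, used at 2 nM final. Buffer was 20 mM Hepes, 5 mM CaCl₂, 0.02% Brij35, 0.5 mM cysteine, at room temperature. Inhibitor in degassed methanol (2% final) was added 3 min before 10 μM Mca-Pro-Leu-Gly-Leu-Dpa-Ala-Arg-NH₂. Fluorescence at 330/430 nm was logged per minute for 30 min; IC50 was fitted to v_i = v_0/(1+[I]/IC50).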

The target in assay [2] is T2, Stromelysin-1 (Homo sapiens, UniProt P08254). Briefly: Inhibition of Matrix Metalloprotease-3. Put shortly:
(§2)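 Stromelysin-1, recombinant human C-terminally truncated form, used at 10 nM final. Conditions: room temperature; Hepes 20 mM, CaCl₂ 5 mM, Brij35 0.02%, cysteine 0.5 mM; inhibitor in degassed methanol (2% final) preincubated 3 min. Reaction started with quenched-fluorescence substrate Mca-PLGL-Dpa-AR-NH₂ (10 μM final), read at ex 330/em 430 nm every minute for 30 min. IC50 came from rate fit v_i = v_0/(1+[I]/IC50).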

In assay [3] the target is T3, Interstitial collagenase (Homo sapiens, UniProt P03956).
T3 sequence (P03956 whole entry): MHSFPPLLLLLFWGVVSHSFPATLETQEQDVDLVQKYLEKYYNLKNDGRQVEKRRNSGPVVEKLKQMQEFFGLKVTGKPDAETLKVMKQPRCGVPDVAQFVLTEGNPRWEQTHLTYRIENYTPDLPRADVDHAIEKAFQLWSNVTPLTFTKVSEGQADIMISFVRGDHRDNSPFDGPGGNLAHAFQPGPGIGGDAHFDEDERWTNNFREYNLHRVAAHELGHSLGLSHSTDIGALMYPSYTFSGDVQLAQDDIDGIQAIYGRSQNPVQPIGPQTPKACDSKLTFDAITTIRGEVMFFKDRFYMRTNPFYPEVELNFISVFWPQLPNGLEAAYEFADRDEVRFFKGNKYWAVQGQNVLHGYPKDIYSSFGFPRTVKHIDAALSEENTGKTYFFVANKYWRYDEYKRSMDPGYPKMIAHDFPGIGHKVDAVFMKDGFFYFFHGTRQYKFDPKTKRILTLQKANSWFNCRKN
Briefly: Inhibition of Matrix Metalloprotease-1. Put shortly: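 Recombinant C-terminally truncated human collagenase-1 at 10 nM final, in 20 mM Hepes, 5 mM CaCl₂, 0.02% Brij35, 0.5 mM cysteine at room temperature. Inhibitor was added in degassed methanol (2% final), then 3 min later 10 μM Mca-Pro-Leu-Gly-Leu-Dpa-Ala-Arg-NH₂. Fluorescence (ex 330/em 430 nm) was read each minute for 30 min; IC50 was fitted as v_i = v_0/(1+[I]/IC50).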

The target of assay [4] is T4, Matrilysin (Homo sapiens, UniProt P09237).
T4 sequence (P09237 whole entry): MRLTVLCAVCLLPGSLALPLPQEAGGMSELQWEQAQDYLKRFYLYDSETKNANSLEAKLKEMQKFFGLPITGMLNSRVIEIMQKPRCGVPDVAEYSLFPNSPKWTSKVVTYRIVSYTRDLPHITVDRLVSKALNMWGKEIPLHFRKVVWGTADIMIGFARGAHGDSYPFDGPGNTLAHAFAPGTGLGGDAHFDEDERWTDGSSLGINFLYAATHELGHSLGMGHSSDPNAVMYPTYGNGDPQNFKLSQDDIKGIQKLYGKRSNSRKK
Description: Inhibition of matrilysin (Matrix metalloprotease-7). Put shortly: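 Matrilysin (recombinant C-terminally truncated human) at 0.5 nM final, room temperature, in buffer of 20 mM Hepes, 5 mM CaCl₂, 0.02% Brij35, 0.5 mM cysteine. Inhibitor was added from degassed methanol (2% final) with 3 min preincubation, then 10 μM quenched-fluorescence Mca-PLGL-Dpa-AR-NH₂ substrate. Fluorescence (ex 330/em 430 nm) was read once a minute for 30 min; IC50 came from v_i = v_0/(1+[I]/IC50).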

Assay [5] has as its target T1, Matrix metalloproteinase-9. Briefly: Inhibition of gelatinase-B (Matrix metalloprotease-9). On the set-up: species or system Komagataella pastoris. Summed up:
as §1

In assay [6] the target is T2, Stromelysin-1. Briefly: Inhibition of stromelysin (Matrix metalloprotease-3). Put shortly:
as §2

Assay [7] deals with T3, Interstitial collagenase. Briefly: Inhibition of collagenase-1 (Matrix metalloprotease-1).
Assay [8] addresses T2, Stromelysin-1. Description: Inhibition of stromelysin-1. Put shortly:
as §2

T2 sequence (P08254 whole entry, the tested form may be a part): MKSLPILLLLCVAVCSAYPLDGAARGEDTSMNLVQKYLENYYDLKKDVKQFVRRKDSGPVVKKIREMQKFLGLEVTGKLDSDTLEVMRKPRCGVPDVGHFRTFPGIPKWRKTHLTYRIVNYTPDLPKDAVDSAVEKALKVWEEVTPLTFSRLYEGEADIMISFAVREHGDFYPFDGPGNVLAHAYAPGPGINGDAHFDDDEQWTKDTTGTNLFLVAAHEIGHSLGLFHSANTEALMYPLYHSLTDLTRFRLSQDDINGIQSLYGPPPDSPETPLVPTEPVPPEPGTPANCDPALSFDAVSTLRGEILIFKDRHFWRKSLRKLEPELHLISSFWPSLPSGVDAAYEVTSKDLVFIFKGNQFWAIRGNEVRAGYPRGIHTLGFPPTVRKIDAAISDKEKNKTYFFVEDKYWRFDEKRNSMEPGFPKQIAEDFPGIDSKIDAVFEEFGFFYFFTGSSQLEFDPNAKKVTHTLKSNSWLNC
T1 sequence (P14780 whole entry, the tested form may be a part): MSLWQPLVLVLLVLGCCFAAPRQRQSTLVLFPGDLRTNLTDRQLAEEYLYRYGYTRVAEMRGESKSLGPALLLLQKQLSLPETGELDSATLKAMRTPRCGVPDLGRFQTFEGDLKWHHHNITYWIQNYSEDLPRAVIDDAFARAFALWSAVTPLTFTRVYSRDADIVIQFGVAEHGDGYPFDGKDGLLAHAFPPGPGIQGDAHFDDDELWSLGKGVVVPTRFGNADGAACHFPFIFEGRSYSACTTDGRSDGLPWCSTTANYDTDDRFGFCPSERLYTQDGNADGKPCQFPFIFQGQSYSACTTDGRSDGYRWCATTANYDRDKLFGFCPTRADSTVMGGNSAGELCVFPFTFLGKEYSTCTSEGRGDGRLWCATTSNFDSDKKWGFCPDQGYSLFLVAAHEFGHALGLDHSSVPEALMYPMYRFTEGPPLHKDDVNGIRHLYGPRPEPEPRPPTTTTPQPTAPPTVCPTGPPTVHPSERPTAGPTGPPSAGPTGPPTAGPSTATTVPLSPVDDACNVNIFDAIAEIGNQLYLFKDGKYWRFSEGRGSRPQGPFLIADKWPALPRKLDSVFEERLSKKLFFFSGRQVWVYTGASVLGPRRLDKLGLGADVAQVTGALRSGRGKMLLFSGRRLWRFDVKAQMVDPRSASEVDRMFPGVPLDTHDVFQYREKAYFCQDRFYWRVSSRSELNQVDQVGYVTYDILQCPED

Broadly, the IC50 is the midpoint of a concentration-inhibition curve. Low values mean greater potency in that assay, high ones weaker potency in that assay. `O=C1N[C@@H](CS)C(=O)N(Cc2ccc3ccccc3n2)[C@H]1CC1CCCCC1`: the IC50 in assay [1] was found to be 87 nM; in assay [2], 2400 nM; in assay [3], 35 nM.

As for `CCCC[C@H]1C(=O)N[C@@H](CS)C(=O)N1CC1CCCCC1`, the IC50 turned out to be 370 nM in assay [1], 3400 nM in assay [2] and 220 nM in assay [3].

Regarding `O=C1N[C@H](CS)C(=O)N(CC2CCCCC2)[C@H]1CC1CCCCC1`, the 50% inhibitory concentration (IC50) in assay [4] is above 40000 nM; in assay [5], 7000 nM; in assay [6], above 40000 nM; in assay [7], 2600 nM.

Regarding `CCCCCCCCN1C(=O)[C@H](Cc2cccnc2)NC(=O)[C@H]1CS`, the IC50 in assay [7] is 10000 nM.

In the case of `O=C1N[C@@H](CS)C(=O)N(CC2CCCCC2)[C@H]1CC1CCCCC1`, the half-maximal inhibitory concentration (IC50) in assay [1] was 121 nM; in assay [2], 2910 nM; in assay [4] it was 590 nM; in assay [5], 113 nM; in assay [6], 2300 nM; in assay [7] it was 47 nM. The molecule also returned a concentration for half-maximal inhibition (IC50) in assay [3] of 47 nM.

Take `CCCCCCN1C(=O)[C@H](Cc2cccnc2)NC(=O)[C@H]1CS`: the IC50 in assay [7] stood at 2000 nM.

As for `COc1ccc(CN2C(=O)[C@H](CS)NC(=O)[C@@H]2Cc2ccccc2)cc1`, the half-maximal inhibitory concentration (IC50) is 2360 nM in assay [1], 4040 nM in assay [2] and 64 nM in assay [3].

Turning to `O=C1N[C@@H](CS)C(=O)N(CC2CCCCC2)[C@@H]1CC1CCCCC1`, the results for the concentration for half-maximal inhibition (IC50) in assay [8], in assay [4] and in assay [5] were above 40000 nM, 4800 nM and 12000 nM, respectively.

As for `O=C1N[C@H](CS)C(=O)N(CC2CCCCC2)[C@@H]1CC1CCCCC1`, the IC50 in assay [8] is above 40000 nM; in assay [4] it was above 40000 nM; in assay [5] it was above 40000 nM; in assay [7], 14000 nM.

Consider `CCCCN1C(=O)[C@H](CS)NC(=O)[C@@H]1Cc1ccccc1`, for which the IC50 was determined as 2360 nM in assay [1], 19000 nM in assay [2] and 319 nM in assay [3].

`COc1ccc(CN2C(=O)[C@H](CS)NC(=O)[C@@H]2CC2CCCCC2)cc1`: the half-maximal inhibitory concentration (IC50) turned out to be 79 nM in assay [1], 3800 nM in assay [2] and 30 nM in assay [3].
